pIC50: −log10 of the molar value.

Experimental findings from ChEMBL document CHEMBL1145910, “5,6,7-trisubstituted 4-aminopyrido[2,3-d]pyrimidines as novel inhibitors of adenosine kinase” (J Med Chem, 2003) are described below.

The subject of assay [1] is Mus musculus. As to the kind of experiment: Percent maximal protective effect for hotplate analgesia in mice after 30 umol/kg intraperitoneal administration. Type of assay: functional. The procedure, abridged:
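Mice (n = 6-8 per group) tested on 55 °C hotplate 30 min after intraperitoneal dosing. %MPE = (postdrug latency − vehicle latency)/(cutoff latency − vehicle latency) × 100, cutoff 180 s; significance versus vehicle-treated mice at p < 0.05.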

The target of assay [2] is Adenosine kinase (Homo sapiens, UniProt P55263). The experiment in a line: Inhibition of adenosine kinase activity in IMR-32 human neuroblastoma cells. The format is cell-based.
Sequence of Adenosine kinase (Homo sapiens, UniProt P55263) (P55263 whole entry): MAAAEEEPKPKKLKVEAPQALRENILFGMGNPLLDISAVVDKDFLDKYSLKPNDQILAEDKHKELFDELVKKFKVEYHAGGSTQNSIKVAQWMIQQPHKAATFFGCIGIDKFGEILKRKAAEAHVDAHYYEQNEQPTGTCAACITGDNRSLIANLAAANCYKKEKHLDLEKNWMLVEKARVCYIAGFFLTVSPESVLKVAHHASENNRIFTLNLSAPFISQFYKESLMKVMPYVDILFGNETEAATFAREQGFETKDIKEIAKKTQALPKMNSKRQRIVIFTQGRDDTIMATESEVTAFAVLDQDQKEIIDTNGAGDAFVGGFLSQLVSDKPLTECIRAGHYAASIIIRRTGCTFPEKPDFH
For assay [3], the target named is Adenosine kinase (Rattus norvegicus, UniProt Q64640). As to the kind of experiment: Inhibition adenosine kinase activity in rat brain in vitro. The format is tissue-based.
Sequence of Adenosine kinase (Rattus norvegicus, UniProt Q64640) (Q64640 whole entry): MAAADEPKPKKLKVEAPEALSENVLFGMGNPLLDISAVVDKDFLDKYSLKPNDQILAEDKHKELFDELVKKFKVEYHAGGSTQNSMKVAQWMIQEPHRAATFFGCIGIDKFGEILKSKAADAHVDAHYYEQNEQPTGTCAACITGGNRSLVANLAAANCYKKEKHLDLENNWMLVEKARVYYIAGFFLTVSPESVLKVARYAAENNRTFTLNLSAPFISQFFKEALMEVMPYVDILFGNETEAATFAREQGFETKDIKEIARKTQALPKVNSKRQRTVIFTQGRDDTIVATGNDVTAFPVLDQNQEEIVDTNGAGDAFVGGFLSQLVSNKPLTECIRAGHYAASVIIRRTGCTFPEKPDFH
Assay [4] concerns Rattus norvegicus. The experiment in a line: Reduction in formalin induced nociception after 10 umol/kg intraperitoneal administration.

For the molecule `CN(C)c1ccc(-c2nc3ncnc(N)c3c(-c3ccccc3)c2-c2ccccc2)cc1`, the Max protective effect in assay [1] came out at 77%. The values for the pIC50 in assay [2] and in assay [3] were 6.60 and 7.80, respectively.
With `CN(C)c1ccc(-c2nc3ncnc(N)c3c(-c3ccccc3)c2-c2ccccc2)cn1`, the Max protective effect in assay [1] was determined as 50%; in assay [4] it was 38%. Moreover, the pIC50 in assay [2] was 7.28; in assay [3], 8.49.
For `COCCN(C)c1ccc(-c2nc3ncnc(N)c3c(-c3cc(Br)cs3)c2-c2ccc(OC)c(OC)c2)cc1`, the negative-log IC50 (pIC50) in assay [2] was 6.44; in assay [3], 9.01.
On to `Nc1ncnc2nc(-c3ccc(N4CCOCC4)nc3)c(-c3ccccc3)c(-c3cccc(Br)c3)c12`, for which the pIC50 in assay [2] is 6.81; in assay [3], 8.40.
Take `Cc1ccc(-c2c(-c3cccs3)nc3ncnc(N)c3c2-c2ccc(C)c(F)c2)cc1F`: the pIC50 in assay [2] is 6.54; in assay [3], 9.60.
The like results for `Nc1ncnc2nc(-c3ccc(N4CCOCC4)nc3)c(Cc3ccccc3)c(-c3cccc(Br)c3)c12` were, in that order, 6.35 and 7.20.
Regarding `CN(C)c1ccc(-c2nc3ncnc(N)c3cc2-c2ccccc2)cc1`, the pIC50 in assay [2] was 5.82; in assay [3] it was 6.46.
On to `CN(C)c1ccc(-c2c(-c3ccc(N4CCOCC4)nc3)nc3ncnc(N)c3c2-c2cccc(Cl)c2)cc1`, for which the pIC50 was 6.89 in assay [2] and 7.43 in assay [3].
The like results for `CC(C)c1ccc(-c2c(-c3ccc(N(C)C)cc3)nc3ncnc(N)c3c2-c2ccc(C(C)C)cc2)cc1` were, in that order, under 6.00 and 8.17.
Take `Nc1ncnc2nc(-c3ccc(N4CCOCC4)nc3)c(-c3ccc(F)cc3)c(-c3cccc(Br)c3)c12`: the pIC50 in assay [2] was 6.71; in assay [3], 8.30.
The like results for `CC(C)c1c(-c2ccc(N3CCOCC3)nc2)nc2ncnc(N)c2c1-c1cccc(Br)c1` were, in that order, under 6.00 and 6.40.
The like results for `COC(=O)Cc1c(-c2cccs2)nc2ncnc(N)c2c1-c1cccc(Br)c1` were, in that order, 6.79 and 8.52.
On to `CN(C)c1ccc(-c2nc3ncnc(N)c3c(-c3cc(Br)cs3)c2C2CC2)cn1`, for which the pIC50 in assay [2] is 6.20; in assay [3] it was 7.22.
With `CN(C)c1ccc(-c2nc3ncnc(N)c3c(-c3cccc(Br)c3)c2C2CCCCC2)cn1`, the negative-log IC50 (pIC50) in assay [2] is under 6.00; in assay [3], 6.52.
The like results for `Clc1ccc(-c2cnc3c(N4CCOCC4)ncnc3n2)cc1` were, in that order, 4.66 and 6.39.
Consider `CN(C)c1ccc(-c2nc3ncnc(N)c3c(-c3cccc(Cl)c3)c2-c2ccccc2)cn1`, for which the Max protective effect in assay [1] is recorded as 56%; in assay [4], 39%. Besides, the values for the pIC50 in assay [2] and in assay [3] were 6.89 and 8.30, respectively.
On to `CCCCCc1c(-c2ccc(N(C)C)nc2)nc2ncnc(N)c2c1-c1cccc(Br)c1`, for which the negative-log IC50 (pIC50) in assay [2] is 6.20; in assay [3], 7.26.
Consider `Nc1ncnc2nc(-c3cccs3)c(-c3ccccc3)c(-c3ccccc3)c12`, for which the pIC50 in assay [2] is 7.31; in assay [3] it was 9.26.
For `COc1ccc(-c2c(-c3cccs3)nc3ncnc(N)c3c2-c2cc(Br)cs2)cc1OC`, in that order: 7.60 and 9.37.
For `COc1ccc(-c2c(-c3ccc(N(C)C)cc3)nc3ncnc(N)c3c2-c2cccc(Br)c2)cc1OC`, in that order: 6.46 and 8.51.
